Reference: article PMC3304490 (Biochemical Journal, 2012)
Where “and” joins values, the source holds several entries; their conditions need not be identical. Equal entries are not always repeated. Where two headings read alike, the source gives them in different places. Blank lines part the entries; values can stand above or below the compound they belong to.

Tests used:
[1] = biological target: CR5 (DxDDD) domain of LRP (Homo sapiens, UniProt Q07954); assay: Tryptophan fluorescence titration of amino acid ligands with CR5 domain; format: binding; conditions: for ΔG^u: unitary free energy
Outline: (§1)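 Each CR domain (1–3 μM) was titrated at 298 K in buffer with 1 mM Ca2+ and 0.1% PEG 8000: 20 mM Mes at pH 5.5 or 20 mM Tris/HCl at pH 7.4, with NaCl set to the target ionic strength. Tryptophan emission (λex 280 nm) was read at the wavelength of maximal change and averaged over 120 s, with blank and dilution correction. Kd came from a non-linear single-site fit, using the protonated ligand fraction.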

[2] = test system: cluster II CR domains of LRP; assay: Fluorescence titrations, summary statements across several CR domains; format: binding
Outline: as §1

[3] = biological target: CR3 (DxDxD) domain of LRP (Homo sapiens, UniProt Q07954); assay: Tryptophan fluorescence titration of amino acid ligands with CR3 domain; format: binding; conditions: for ΔG^u: unitary free energy
Outline: as §1

[4] = biological target: CR8 (DxDxD) domain of LRP (Homo sapiens, UniProt Q07954); assay: Tryptophan fluorescence titration of amino acid ligands with CR8 domain; format: binding; conditions: for slope of Debye–Hückel plot (−zA×zB): ionic-strength-dependence of binding; for ΔG^u: unitary free energy; for fold weaker Kd than lysine methyl ester: pH 5.5, I=0.02
[5] = biological target: D1085A (DxxxD) CR8 variant (Homo sapiens, UniProt Q07954, D1085A); assay: Tryptophan fluorescence titration of amino acid ligands with CR8 variant D1085A; format: binding; conditions: for Kd: I=0.02, pH 5.5, 298 K; for ΔG^u: unitary free energy
Outline: as §1

[6] = cited from earlier work
[7] = pKa values used for correction of ligand concentration; format: physicochemical; conditions: pH 5.5
[8] = Table 3, pH 7.4, ionic strength not given
[9] = CR3, CR5 and CR8, I=0.02, both pH values
[10] = physiological ionic strength, binding favoured at pH 7.4
[11] = irrespective of ionic strength or pH, results not shown

Chain of D1085A (DxxxD) CR8 variant (Q07954 1060-1099 D1085A limits assumed): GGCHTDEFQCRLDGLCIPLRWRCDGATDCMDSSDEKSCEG
Chain of CR5 (DxDDD) domain of LRP (Q07954 934-973 limits assumed): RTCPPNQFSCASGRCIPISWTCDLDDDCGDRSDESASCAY
Chain of CR3 (DxDxD) domain of LRP (Q07954 852-892 limits assumed): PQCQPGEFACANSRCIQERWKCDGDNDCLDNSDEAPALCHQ
Chain of CR8 (DxDxD) domain of LRP (Q07954 1060-1099 limits assumed): as the sequence (Q07954 1060-1099 D1085A limits assumed) above, with A26D counted along it

Compound: Aspartate methyl ester
ΔG° ([1]; Table 3, pH 5.5): -1.67 kcal/mol | ΔG° ([1]; Table 3, pH 7.4): -1.63 kcal/mol | Kd [1, 8]: 63000 ± 5000 µM | fold weaker Kd than lysine methyl ester ([2]; Table 3 domains): 65–450 fold | ΔΔG° compared with lysine methyl ester ([2]; Table 3 domains): 2.46 to 3.63 kcal/mol | perturbation of CR domain tryptophan fluorescence in presence of EDTA ([2]; titrations repeated with EDTA to remove Ca^2+, results not shown): no perturbation | ΔG° ([3]; Table 3, pH 5.5): -1.48 kcal/mol | ΔG° ([3]; Table 3, pH 7.4): -1.6 kcal/mol | Kd [3, 8]: 66000 ± 11000 µM | ΔG° ([4]; Table 3, pH 5.5): -1.51 kcal/mol | ΔG° ([4]; Table 3, pH 7.4): -1.27 kcal/mol | fold weaker Kd of D1085A variant than of CR8 [5]: ~ 3 fold | ΔG° ([5]; Table 3, pH 5.5): -0.86 kcal/mol | ΔG° ([5]; Table 3, pH 7.4): -0.789 kcal/mol

Compound: COC(=O)[C@@H](N)CCCN=C(N)N [Arginine methyl ester]
ΔG° ([1]; I=0.02, pH 5.5): -4.83 kcal/mol | Kd ([1]; I=0.02, pH 5.5, 298 K): 290 ± 10 µM | ΔG° ([1]; I=0.02, pH 7.4): -4.42 kcal/mol | ΔG° ([1]; I=0.17, pH 5.5): -4.18 kcal/mol | Kd ([1]; I=0.17, pH 5.5, 298 K): 840 ± 50 µM | ΔG° ([1]; I=0.17, pH 7.4): -4.25 kcal/mol | difference in ΔG° between pH 5.5 and 7.4 [1, 10]: 0.3 kJ/mol | ΔG^u ([1]; I=0.02, pH 5.5): -7.19 kcal/mol | ΔG^u ([1]; I=0.02, pH 7.4): -6.76 kcal/mol | ΔG^u ([1]; I=0.17, pH 5.5): -6.55 kcal/mol | ΔG^u ([1]; I=0.17, pH 7.4): -6.62 kcal/mol | ΔG° ([3]; I=0.02, pH 5.5): -4.33 kcal/mol | Kd ([3]; I=0.02, pH 5.5, 298 K): 680 ± 70 µM | ΔG° ([3]; I=0.02, pH 7.4): -4.25 kcal/mol | ΔG° ([3]; I=0.17, pH 5.5): -3.66 kcal/mol | Kd ([3]; I=0.17, pH 5.5, 298 K): 2090 ± 160 µM | ΔG° ([3]; I=0.17, pH 7.4): -4.23 kcal/mol | ΔG^u ([3]; I=0.02, pH 5.5): -6.69 kcal/mol | ΔG^u ([3]; I=0.02, pH 7.4): -6.62 kcal/mol | ΔG^u ([3]; I=0.17, pH 5.5): -6.02 kcal/mol | ΔG^u ([3]; I=0.17, pH 7.4): -6.6 kcal/mol | ΔG° ([4]; I=0.02, pH 5.5): -5.02 kcal/mol | Kd ([4]; I=0.02, pH 5.5, 298 K): 210 ± 10 µM | ΔG° ([4]; I=0.02, pH 7.4): -4.68 kcal/mol | ΔG° ([4]; I=0.17, pH 5.5): -4.23 kcal/mol | Kd ([4]; I=0.17, pH 5.5, 298 K): 780 ± 10 µM | ΔG° ([4]; I=0.17, pH 7.4): -4.42 kcal/mol | ΔG^u ([4]; I=0.02, pH 5.5): -7.39 kcal/mol | ΔG^u ([4]; I=0.02, pH 7.4): -7.05 kcal/mol | ΔG^u ([4]; I=0.17, pH 5.5): -6.6 kcal/mol | ΔG^u ([4]; I=0.17, pH 7.4): -6.79 kcal/mol | ΔG° ([5]; I=0.02, pH 5.5): -3.49 kcal/mol | Kd [5]: 2800 ± 110 µM | ΔG° ([5]; I=0.02, pH 7.4): -3.13 kcal/mol | ΔG^u ([5]; I=0.02, pH 5.5): -5.86 kcal/mol | ΔG^u ([5]; I=0.02, pH 7.4): -5.5 kcal/mol

Compound: COC(=O)[C@@H](N)Cc1c[nH]cn1 [Histidine methyl ester]
fraction of the imidazole protonated [7]: ~ 40% | ΔG° ([1]; Table 3, pH 5.5): -4.76 kcal/mol | ΔΔG° compared with lysine methyl ester ([2]; four domains, pH 5.5 and low ionic strength): 0.14 to 0.48 kcal/mol | ΔG° ([3]; Table 3, pH 5.5): -3.99 kcal/mol | pKa ([6]; side chain (imidazole)): 5.33 | ΔG° ([4]; Table 3, pH 5.5): -4.83 kcal/mol | ΔG° ([5]; Table 3, pH 5.5): -3.18 kcal/mol

Compound: COC(=O)[C@H](C)N [Alanine methyl ester]
Kd [1]: 4100 ± 240 µM | ΔG° ([1]; Table 3, pH 5.5): -3.25 kcal/mol | fold weaker Kd than lysine methyl ester ([1]; pH 5.5): 23 fold | ΔΔG° compared with lysine methyl ester ([2]; CR5 and CR8): 1.86 to 1.98 kcal/mol | Kd [4]: 4900 ± 250 µM | ΔG° ([4]; Table 3, pH 5.5): -3.15 kcal/mol | fold weaker Kd than lysine methyl ester [4]: 28 fold

Now from value to compound, other results behind:

ΔG° ([1]; I=0.02, pH 5.5): -5.11 kcal/mol | Kd ([1]; I=0.02, pH 5.5, 298 K): 180 ± 10 µM | ΔG° ([1]; I=0.02, pH 7.4): -4.85 kcal/mol | ΔG° ([1]; I=0.17, pH 5.5): -4.4 kcal/mol | Kd ([1]; I=0.17, pH 5.5, 298 K): 600 ± 40 µM | ΔG° ([1]; I=0.17, pH 7.4): -4.64 kcal/mol | ΔG^u ([1]; I=0.02, pH 5.5): -7.46 kcal/mol | ΔG^u ([1]; I=0.02, pH 7.4): -7.22 kcal/mol | ΔG^u ([1]; I=0.17, pH 5.5): -6.76 kcal/mol | ΔG^u ([1]; I=0.17, pH 7.4): -7 kcal/mol | fold reduction in Kd compared with N^α-acetyl-lysine methyl ester [2, 9]: 5–18 fold | ΔG° ([3]; I=0.02, pH 5.5): -4.47 kcal/mol | Kd ([3]; I=0.02, pH 5.5, 298 K): 530 ± 50 µM | ΔG° ([3]; I=0.02, pH 7.4): -4.97 kcal/mol | ΔG° ([3]; I=0.17, pH 5.5): -3.99 kcal/mol | Kd ([3]; I=0.17, pH 5.5, 298 K): 1190 ± 110 µM | ΔG° ([3]; I=0.17, pH 7.4): -4.68 kcal/mol | difference in ΔG° between pH 5.5 and 7.4 [3, 10]: 2.9 kJ/mol | ΔG^u ([3]; I=0.02, pH 5.5): -6.84 kcal/mol | ΔG^u ([3]; I=0.02, pH 7.4): -7.34 kcal/mol | ΔG^u ([3]; I=0.17, pH 5.5): -6.36 kcal/mol | ΔG^u ([3]; I=0.17, pH 7.4): -7.05 kcal/mol | ΔG° ([4]; 298 K, pH 7.4, I=0.17, from interpolated Kd): -4.66 kcal/mol | ΔG° ([4]; I=0.02, pH 5.5): -5.14 kcal/mol | Kd ([4]; I=0.02, pH 5.5, 298 K): 170 ± 10 µM | ΔG° ([4]; I=0.02, pH 7.4): -5.11 kcal/mol | ΔG° ([4]; I=0.17, pH 5.5): -4.42 kcal/mol | Kd ([4]; I=0.17, pH 5.5, 298 K): 570 ± 20 µM | ΔG° ([4]; I=0.17, pH 7.4): -4.71 kcal/mol | blue shift of CR8 tryptophan fluorescence ([4]; at saturation (Figure 2)): approximately 7 nm | slope of Debye–Hückel plot (−zA×zB) ([4]; pH 5.5): 2.2 | maximum quench of CR8 fluorescence at saturation ([4]; pH 7.4, I=0.17, 294 K (Figure 2)): 66% | ΔS° ([4]; pH 7.4, I=0.17, van't Hoff analysis): 29 J·K^−1·mol^−1 | slope of Debye–Hückel plot (−zA×zB) ([4]; pH 7.4): 1.5 and 1.53 | ΔG ([4]; physiological conditions of 310 K and I=0.17, pH 7.4): -4.57 kcal/mol | Kd ([4]; read-out: interpolated Kd, 298 K, pH 7.4, I=0.17, from van't Hoff plot): 380 µM | ΔG^u ([4]; I=0.02, pH 5.5): -7.5 kcal/mol | ΔG^u ([4]; I=0.02, pH 7.4): -7.46 kcal/mol | ΔG^u ([4]; I=0.17, pH 5.5): -6.79 kcal/mol | ΔG^u ([4]; I=0.17, pH 7.4): -7.07 kcal/mol | ΔH° ([4]; van't Hoff plot 279–310 K, pH 7.4, I=0.17): -2.56 kcal/mol | Kd of D1085A, fold higher than for N^α-acetyl-lysine methyl ester [5]: ~ 3 fold | ΔG° ([5]; I=0.02, pH 5.5): -3.32 kcal/mol | Kd [5]: 3700 ± 130 µM | ΔG° ([5]; I=0.02, pH 7.4): -3.27 kcal/mol | fold decrease of Kd compared with N^α-acetyl-lysine methyl ester ([5]; pH 5.5 and I=0.02): less than 4 fold | ΔG^u ([5]; I=0.02, pH 5.5): -5.69 kcal/mol | ΔG^u ([5]; I=0.02, pH 7.4): -5.64 kcal/mol
Compound: COC(=O)[C@@H](N)CCCCN [Lysine methyl ester]
increase in ΔG° compared with N^α-acetyl-lysine methyl ester [2, 9]: 1.03 to 1.72 kcal/mol | pKa ([6]; α-amino group): 7.2

ΔG° ([1]; I=0.02, pH 5.5): -3.75 kcal/mol | Kd ([1]; I=0.02, pH 5.5, 298 K): 1800 ± 160 µM | ΔG° ([1]; I=0.02, pH 7.4): -3.8 kcal/mol | ΔG° ([1]; I=0.17, pH 5.5): -3.59 kcal/mol | Kd ([1]; I=0.17, pH 5.5, 298 K): 2300 ± 490 µM | ΔG° ([1]; I=0.17, pH 7.4): -3.54 kcal/mol | ΔG° ([3]; I=0.02, pH 5.5): -3.47 kcal/mol | Kd ([3]; I=0.02, pH 5.5, 298 K): 2900 ± 120 µM | ΔG° ([3]; I=0.02, pH 7.4): -3.7 kcal/mol | ΔG° ([3]; I=0.17, pH 5.5): -3.47 kcal/mol | Kd ([3]; I=0.17, pH 5.5, 298 K): 2900 ± 280 µM | ΔG° ([3]; I=0.17, pH 7.4): -3.56 kcal/mol | ΔG° ([4]; I=0.02, pH 5.5): -3.42 kcal/mol | Kd ([4]; I=0.02, pH 5.5, 298 K): 3100 ± 440 µM | ΔG° ([4]; I=0.02, pH 7.4): -3.75 kcal/mol | ΔG° ([4]; I=0.17, pH 5.5): -3.51 kcal/mol | Kd ([4]; I=0.17, pH 5.5, 298 K): 2600 ± 280 µM | ΔG° ([4]; I=0.17, pH 7.4): -3.42 kcal/mol | ΔG° ([5]; I=0.02, pH 5.5): -2.58 kcal/mol | Kd [5]: 12800 ± 2000 µM | ΔG° ([5]; I=0.02, pH 7.4): -2.58 kcal/mol | loss of binding energy for D1085A ([5]; compared with domains with central aspartate): 0.837 to 1.22 kcal/mol
Compound: COC(=O)[C@H](CCCCN)NC(C)=O [N^α-acetyl-lysine methyl ester]
range of ΔG° values ([2]; CR3, CR5 and CR8, two ionic strengths, pH 5.5 and 7.4): -3.8 to -3.42 kcal/mol

Kd [4]: 1050 µM | fold weaker Kd than lysine methyl ester [4]: 6 fold
Compound: NCCCC[C@H](N)C(=O)O [unmodified lysine, lysine]

binding affinity compared with lysine methyl ester [1, 11]: negligible difference | binding affinity compared with lysine methyl ester [3, 11]: negligible difference | binding affinity compared with lysine methyl ester [4, 11]: negligible difference
Compound: CCOC(=O)[C@@H](N)CCCCN [lysine ethyl ester]
